Source: ChEMBL document CHEMBL2086326, “Biological activity evaluation and structure-activity relationships analysis of ferulic acid and caffeic acid derivatives for anticancer” (Bioorg Med Chem Lett, 2012)

Columns and labels:
Format in all cases: functional, cell-based
LOX IMVI = assay: Cytotoxicity against human LOXIMVI cells after 72 hrs by alamar blue assay
Procedure, shortened: (§1)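 Cells seeded at 800–1000 per well (20–25 cells/µL) and left overnight to attach. Compounds were diluted serially from 10 mM DMSO stocks and tested at 8 final concentrations, 50 to 0.39 µM, in triplicate for 72 h. Vehicle control was 0.5% DMSO. Alamar blue was added to 10% final and fluorescence read after 4 h (ex 530, em 560 nm). Viability was expressed as percent of vehicle, and IC50 taken as 50% kill versus control.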

[1] = Cytotoxicity against human SKBR cells after 72 hrs by alamar blue assay; procedure, shortened: as §1
[2] = Cytotoxicity against human 292G cells after 72 hrs by alamar blue assay; procedure, shortened: as §1
[3] = Cytotoxicity against human H266 cells after 72 hrs by alamar blue assay; conditions: H266, 72 h; procedure, shortened: as §1
NCI-H1299 = assay: Cytotoxicity against human NCI-H1299 cells after 72 hrs by alamar blue assay; conditions: NCI-H1299, 72 h; procedure, shortened: as §1
Calu-1 = assay: Cytotoxicity against human Calu1 cells after 72 hrs by alamar blue assay; conditions: Calu-1, 72 h; procedure, shortened: as §1
HeLa = assay: Cytotoxicity against human HeLa cells after 72 hrs by alamar blue assay; procedure, shortened: as §1
A549 = assay: Cytotoxicity against human A549 cells after 72 hrs by alamar blue assay; conditions: A549, 72 h; procedure, shortened: as §1
HOP-62 = assay: Cytotoxicity against human HOP62 cells after 72 hrs by alamar blue assay; conditions: HOP-62, 72 h; procedure, shortened: as §1
M14 = assay: Cytotoxicity against human M14 cells after 72 hrs by alamar blue assay; conditions: M14, 72 h; procedure, shortened: as §1
[4] = Cytotoxicity against human M4E cells after 72 hrs by alamar blue assay; procedure, shortened: as §1
NCI-H157 = assay: Cytotoxicity against human NCI-H157 cells after 72 hrs by alamar blue assay; conditions: NCI-H157, 72 h; procedure, shortened: as §1
NCI-H460 = assay: Cytotoxicity against human H460 cells after 72 hrs by alamar blue assay; conditions: NCI-H460, 72 h; procedure, shortened: as §1
NCI-H1792 = assay: Cytotoxicity against human NCI-H1792 cells after 72 hrs by alamar blue assay; conditions: NCI-H1792, 72 h; procedure, shortened: as §1

Row | Structure (SMILES) | IC50 (LOX IMVI) | IC50 [1] | IC50 [2] | IC50 [3] | IC50 (NCI-H1299) | IC50 (Calu-1) | IC50 (HeLa) | IC50 (A549) | IC50 (HOP-62) | IC50 (M14) | IC50 [4] | IC50 (NCI-H157) | IC50 (NCI-H460) | IC50 (NCI-H1792)
1 | COc1cc(/C=C/C(=O)OCC(C)C)ccc1O | > 50 µM | 44.8 µM | > 50 µM | 35.7 µM | 38 µM | > 50 µM | 28.7 µM | 34.6 µM | > 50 µM | > 50 µM | > 50 µM | 28.3 µM | > 50 µM | > 50 µM
2 | COc1cc(/C=C/C(=O)Oc2ccc(OCc3c(-c4ccccc4)no[n+]3[O-])cc2)ccc1O | > 50 µM | 11 µM | 31 µM | > 50 µM | 28.5 µM | 28.8 µM | 12.1 µM | 3.39 µM | 30.4 µM | > 50 µM | > 50 µM | 43.1 µM | 15.8 µM | 8.15 µM
3 | COc1cc(/C=C/C(=O)OC/C=C/CO[N+](=O)[O-])ccc1O | 2.36 µM | 6.53 µM | 21.9 µM | 9.79 µM | 2.34 µM | 2.48 µM | 1 µM | 5.95 µM | 5.13 µM | 3.89 µM | 9.38 µM | 4.29 µM | 4.98 µM | 4.86 µM
4 | COc1cc(/C=C/C(=O)OCCCO[N+](=O)[O-])ccc1OCCCO[N+](=O)[O-] | > 50 µM | > 50 µM | > 50 µM | > 50 µM | > 50 µM | 1.42 µM | 3.62 µM | 15.8 µM | > 50 µM | > 50 µM | > 50 µM | > 50 µM | > 50 µM | > 50 µM
5 | O=C(/C=C/c1ccc(O)c(O)c1)OC/C=C/CO[N+](=O)[O-] | 0.43 µM | 0.41 µM | 7.95 µM | 10.3 µM | 0.41 µM | 0.42 µM | 0.4 µM | 0.4 µM | 4.65 µM | 1.49 µM | 4.31 µM | 1.36 µM | 2.9 µM | 0.41 µM
6 | COc1cc(/C=C/C(=O)OCCCCCCO[N+](=O)[O-])ccc1O | > 50 µM | 15.2 µM | > 50 µM | > 50 µM | > 50 µM | > 50 µM | 16.3 µM | 37.4 µM | > 50 µM | > 50 µM | > 50 µM | 32.1 µM | > 50 µM | 48.7 µM
7 | CCOC(=O)/C=C/c1ccc(O)c(OC)c1 [ETHYL FERULATE] | > 50 µM | 24.9 µM | 32 µM | 28.1 µM | 36.8 µM | > 50 µM | 2.13 µM | 12.5 µM | 26.8 µM | > 50 µM | 33.4 µM | 32.3 µM | 29.1 µM | 25.6 µM
8 | COc1cc(/C=C/C(=O)OCc2c(-c3ccccc3)no[n+]2[O-])ccc1O | 13.8 µM | 4.98 µM | 16.5 µM | 13.4 µM | 12.9 µM | 22.9 µM | 7.82 µM | 2.06 µM | 8.66 µM | 14 µM | 3.37 µM | 4.53 µM | 7.03 µM | 11.1 µM
9 | COc1cc(/C=C/C(=O)OCc2ccc(OCc3c(-c4ccccc4)no[n+]3[O-])cc2)ccc1O | > 50 µM | 11.7 µM | > 50 µM | > 50 µM | > 50 µM | > 50 µM | > 50 µM | 17.2 µM | > 50 µM | > 50 µM | > 50 µM | > 50 µM | 44.2 µM | > 50 µM
10 | COC(=O)/C=C/c1ccc(O)c(O)c1 [METHYLCAFFEATE] | 21.8 µM | 5.15 µM | 3.11 µM | > 50 µM | 3.53 µM | 5.5 µM | 3.77 µM | 7.54 µM | 3.86 µM | 8.86 µM | 8.89 µM | 6.25 µM | 14.8 µM | 6.09 µM
11 | COc1cc(/C=C/C(=O)OCCOCCOc2no[n+]([O-])c2S(=O)(=O)c2ccccc2)ccc1O | 0.42 µM | 0.41 µM | 2.88 µM | 0.42 µM | 0.49 µM | 0.45 µM | 0.43 µM | 0.41 µM | 0.48 µM | 0.41 µM | 1.12 µM | 0.44 µM | 0.43 µM | 1.07 µM
12 | CCCCCOC(=O)/C=C/c1ccc(O)c(OC)c1 | > 50 µM | > 50 µM | > 50 µM | > 50 µM | > 50 µM | > 50 µM | > 50 µM | > 50 µM | > 50 µM | > 50 µM | > 50 µM | > 50 µM | > 50 µM | > 50 µM
13 | COc1cc(/C=C/C(=O)OCCCCO[N+](=O)[O-])ccc1O | 20.4 µM | 8.92 µM | 28.4 µM | 24.8 µM | 4.51 µM | 30.1 µM | 6.35 µM | 8.82 µM | 13.1 µM | 32.5 µM | 20.3 µM | 12.9 µM | 19.5 µM | 20.8 µM
14 | COc1cc(/C=C/C(=O)OCCC(C)C)ccc1O [ISOPENTYL FERULATE] | 48.4 µM | 41.5 µM | 48.4 µM | 48.1 µM | 31.5 µM | 32.2 µM | > 50 µM | 43.6 µM | 31.2 µM | 45.8 µM | 30.5 µM | 40.2 µM | 45 µM | 37.7 µM
15 | COc1cc(/C=C/C(=O)OCCCCOc2no[n+]([O-])c2S(=O)(=O)c2ccccc2)ccc1O | 0.44 µM | 0.42 µM | 1.93 µM | 0.4 µM | 0.42 µM | 0.41 µM | 0.46 µM | 0.4 µM | 0.41 µM | 0.4 µM | 0.84 µM | 0.42 µM | 0.45 µM | 0.42 µM
16 | CC(C)COC(=O)/C=C/c1ccc(O)c(O)c1 | > 50 µM | 16.2 µM | 37.5 µM | > 50 µM | 37.7 µM | > 50 µM | 4.7 µM | 13.6 µM | > 50 µM | > 50 µM | 36.8 µM | 8.55 µM | 16 µM | > 50 µM
